Experimental data from paper PMC5678849 (Kidney International Reports, 2017).
Where two headings read alike, the source gives them in different places. Marks after values point to notes of the source that are not given here.

Experiments:
[1] = Antibodies against etelcalcetide, ELISA; format: in vivo, human (Japanese hemodialysis patients with SHPT); settings: validated ELISA
[2] = tested on: serum albumin-corrected calcium (cCa); test: Serum cCa change, single-dose study; format: in vivo, human (Japanese hemodialysis patients with SHPT); settings: mean ± SD, n = 4
Outline: (§1)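 Japanese hemodialysis patients with SHPT received a single 5, 10 or 20 mg i.v. injection, or placebo, via the venous blood line after dialysis. Active groups had n = 4; placebo was pooled across cohorts. Serum iPTH, albumin-corrected Ca and P were measured by a central laboratory. Data are percent change from baseline over time, with mean maximum change from baseline, reported descriptively as mean ± SD.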

[3] = Plasma etelcalcetide pharmacokinetics, single-dose study; format: in vivo, human (Japanese hemodialysis patients with SHPT); settings: human, iv
Outline: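 Japanese hemodialysis patients (≥20 y) with SHPT, iPTH ≥ 300 pg/ml and cCa ≥ 9.0 mg/dl, randomized 2:1 to drug or placebo in cohorts of 6. A single i.v. injection (5, 10 or 20 mg) was given via the venous blood line after dialysis. Plasma drug was measured by LC/MS/MS. Cmax and AUClast (to the last quantifiable point before the next hemodialysis) were derived per subject by noncompartmental analysis and reported as mean ± SD.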

[4] = tested on: serum intact parathyroid hormone (iPTH); test: Serum iPTH change, single-dose study; format: in vivo, human (Japanese hemodialysis patients with SHPT); settings: for serum iPTH, mean maximum change from the baseline: mean ± SD, n = 4
Outline: as §1

[5] = tested on: serum intact parathyroid hormone (iPTH); test: Serum iPTH change, multiple-dose study; format: in vivo, human (Japanese hemodialysis patients with SHPT); settings: mean ± SD; for serum iPTH, percent change 30 minutes after injection / serum iPTH, percent change from baseline on day 3: multiple-dose study; for serum iPTH, percent change 30 minutes after injection: first injection, n = 8
Outline: (§2)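 Blood was drawn before each dialysis, plus serial samples after the day 1 and day 27 injections. Serum iPTH, BAP, TRACP-5b and FGF23 were measured centrally. Data are percent change from baseline, mean ± SD.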

[6] = Plasma etelcalcetide pharmacokinetics, multiple-dose study; format: in vivo, human (Japanese hemodialysis patients with SHPT); settings: for AUC(0-t) / Cmax: human, plasma, iv; for AUC(0-t): AUClast
Outline: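 Two cohorts of 11 hemodialysis patients with SHPT, randomized 8:3 to drug or placebo. Plasma drug was measured by LC/MS/MS, with samples taken before each dialysis. Per-subject noncompartmental Cmax and AUClast were compared for the day 1 and day 27 injections. Values are geometric mean (95% CI).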

[7] = cited from earlier work
[8] = Safety and tolerability, single-dose study; format: in vivo, human (Japanese hemodialysis patients with SHPT)
Outline: (§3)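 Safety was assessed descriptively from AEs, vital signs, clinical laboratory tests and 12-lead ECGs (centrally analyzed, QTc by Fridericia). Anti-drug antibodies were measured by validated ELISA. Hypocalcemia was defined as cCa < 7.5 mg/dl. Dosing was a single i.v. injection after dialysis (5, 10 or 20 mg), or 2.5 or 5 mg i.v. three times weekly for 4 weeks. Each dose cohort started only after the earlier cohorts met the safety criteria.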

[9] = Safety and tolerability, multiple-dose study; format: in vivo, human (Japanese hemodialysis patients with SHPT)
Outline: as §3

[10] = tested on: serum albumin-corrected calcium (cCa); test: Serum cCa change, multiple-dose study; format: in vivo, human (Japanese hemodialysis patients with SHPT); settings: mean ± SD
Outline: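 Randomized, double-blind, placebo-controlled, 16 centres. Patients: ≥20 y, hemodialysis 3×/week ≥90 days, iPTH ≥ 300 pg/ml, cCa ≥ 9.0 mg/dl, dialysate Ca ≥2.25 mEq/l. Blood taken before each dialysis; follow-up to day 55. Serum cCa measured centrally; percent change from baseline at day 55 or withdrawal.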

[11] = tested on: BAP, TRACP-5b, FGF23 serum levels; test: Serum BAP, TRACP-5b and FGF23, multiple-dose study; format: in vivo, human (Japanese hemodialysis patients with SHPT)
Outline: as §2

[12] = tested on: serum P; test: Serum phosphorus change; format: in vivo, human (Japanese hemodialysis patients with SHPT); settings: for serum P, percent change from the baseline at the end of the treatment or withdrawal: mean ± SD
[13] = 2.5 mg i.v. 3 times weekly for 4 weeks
[14] = 5 mg i.v. 3 times weekly for 4 weeks
[15] = M1, 2.5 mg, n = 7, geometric mean (95% confidence interval)
[16] = M2, 5 mg, n = 8, geometric mean (95% confidence interval)
[17] = 2.5 mg, M1, 2.5 mg i.v. 3 times weekly for 4 weeks, day 1 (first administration), n = 8, mean ± SD
[18] = 5 mg, M2, 5 mg i.v. 3 times weekly for 4 weeks, day 1, n = 8, mean ± SD
[19] = 5 mg, M2, 5 mg i.v. 3 times weekly for 4 weeks, day 27, n = 8, mean ± SD

## CC(=O)N[C@H](CSSC[C@H](N)C(=O)O)C(=O)N[C@H](C)C(=O)N[C@H](CCCNC(=N)N)C(=O)N[C@H](CCCNC(=N)N)C(=O)N[C@H](CCCNC(=N)N)C(=O)N[C@H](C)C(=O)N[C@H](CCCNC(=N)N)C(N)=O [etelcalcetide, Etelcalcetide]
[1]; multiple-dose study
  antietelcalcetide antibodies: No antietelcalcetide antibodies were detected
[1]; single-dose study
  antietelcalcetide antibodies: No antietelcalcetide antibodies were detected
[2]; single i.v. 5 mg
  serum cCa, mean maximum change from the baseline: −7.26% ± 3.48%
[2]; single i.v. 10 mg
  serum cCa, mean maximum change from the baseline: −6.79% ± 5.86%
[2]; single i.v. 20 mg
  serum cCa, mean maximum change from the baseline: −14.26% ± 6.01%
[3]; 5 mg
  AUC(0-t): 1110 ± 360 ng·h/mL
  Cmax: 236 ± 89 ng/mL
[3]; 10 mg
  AUC(0-t): 2550 ± 110 ng·h/mL
  Cmax: 589 ± 88 ng/mL
[3]; 20 mg
  AUC(0-t): 5460 ± 680 ng·h/mL
  Cmax: 999 ± 135 ng/mL
[4]; single i.v. 5 mg
  serum iPTH, mean maximum change from the baseline: −50.43% ± 12.63%
[4]; single i.v. 10 mg
  serum iPTH, mean maximum change from the baseline: −69.26% ± 11.35%
[4]; single i.v. 20 mg, at 56 hours
  serum iPTH, percent change from the baseline: approximately −30%
[5]; [13]
  serum iPTH, percent change from the baseline at the end of the study or at study withdrawal: −26.25% ± 26.94%
[5]; [14]
  serum iPTH, percent change from the baseline at the end of the study or at study withdrawal: −45.65% ± 20.06%
[5]; 2.5 mg i.v.
  serum iPTH, percent change 30 minutes after injection: −41.65% ± 19.36%
  serum iPTH, percent change from baseline on day 3: −24.25% ± 13.36%
[5]; 5 mg i.v.
  serum iPTH, percent change 30 minutes after injection: −58.60% ± 6.47%
  serum iPTH, percent change from baseline on day 3: −32.64% ± 18.20%
[6]; [15]
  AUClast ratio day 27/day 1: 3.05 (2.91–3.19) ^c
  Cmax ratio day 27/day 1: 1.18 (0.86–1.62) ^c
[6]; [16]
  AUClast ratio day 27/day 1: 3.20 (2.87–3.57) ^c
  Cmax ratio day 27/day 1: 1.09 (0.90–1.32) ^c
[6]; [17]
  AUC(0-t): 600 ± 133 ng·h/mL
  Cmax: 151 ± 56 ng/mL
[6]; 2.5 mg, M1, 2.5 mg i.v. 3 times weekly for 4 weeks, day 27 (last administration), n = 7, mean ± SD
  AUC(0-t): 1830 ± 380 ng·h/mL
[6]; [18]
  AUC(0-t): 1200 ± 560 ng·h/mL
  Cmax: 315 ± 89 ng/mL
[6]; [19]
  AUC(0-t): 3860 ± 1840 ng·h/mL
  Cmax: 356 ± 143 ng/mL
[6]; multiple-dose study
  Cmax at week 4 relative to the initial dose: ≤ 1.18 times
[6]; multiple-dose study, discussion
  mean AUClast following day 27 injection relative to day 1 injection: approximately 3 times
[7]; 3-times-weekly 5- and 10-mg doses for 4 weeks, non-Japanese patients
  tolerability: tolerable
[7]; single i.v. injection at 5 to 60 mg, non-Japanese SHPT patients
  tolerability: tolerable
[7]; single injection of 5 mg, healthy Japanese subjects, ref unpublished data
  tolerability: tolerable
[8]; single i.v. 10 mg, 1 patient of 4 (APTT), considered unrelated to treatment
  patients with AEs: 25.0%
[8]; single i.v. 5, 10 or 20 mg
  hypocalcemia with cCa < 7.5 mg/dl: No patients developed hypocalcemia
[8]; single-dose study, 5, 10 or 20 mg i.v.
  deaths or serious adverse events: No deaths or serious adverse events (AEs) were reported
[9]; 2.5 mg i.v. 3 times weekly for 4 weeks, 7 patients of 8
  patients with AEs: 87.5%
[9]; 2.5 mg i.v. 3 times weekly, relationship to treatment not ruled out
  serious AE: cardiopulmonary arrest
[9]; 5 mg i.v. 3 times weekly
  serious AE: no serious AE was reported
[9]; 5 mg i.v. 3 times weekly for 4 weeks, 3 patients of 8
  patients with AEs: 37.5%
[9]; multiple-dose study
  deaths: No deaths occurred
[9]; multiple-dose study, 2.5 or 5 mg i.v. 3 times weekly for 4 weeks
  hypocalcemia with serum cCa < 7.5 mg/dl: No patients experienced hypocalcemia
[10]; [13]
  serum cCa, mean percent change from the baseline at the end of the study or at withdrawal: −7.05% ± 4.60%
[10]; [14]
  serum cCa, mean percent change from the baseline at the end of the study or at withdrawal: −12.75% ± 4.88%
[11]; day 29
  serum FGF23: tended to decrease
[11]; day 29, etelcalcetide groups
  serum BAP before hemodialysis: remained unchanged
  serum TRACP-5b: a trend toward decreases
[11]; day 55
  serum FGF23: a trend toward a return to baseline levels
[11]; day 55, etelcalcetide groups
  serum BAP before hemodialysis: trends toward decreases
  serum TRACP-5b: a return to baseline
[12]; [13]
  serum P, percent change from the baseline at the end of the treatment or withdrawal: −14.68% ± 13.38%
[12]; [14]
  serum P, percent change from the baseline at the end of the treatment or withdrawal: −13.79% ± 18.18%
[12]; single-dose study, from 4 hours to day 4
  serum P versus placebo: remained lower
